Screening data as filed in PubChem.
Not all results are given here.
PGC1a Ac signal: compounds raising PGC1a acetylation signal, primary screen, PGC1a modulator project, cell-based, U2OS, AlphaScreen, signal-increasing mode; overnight; actives 0.21% (n = 350,000); activation, % at 15.6 µM;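 active means every replicate reaching activation of at least 50%, whatever the mean replicate activation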;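 further: hits raise the AlphaScreen acetylation signal above neutral controls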
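Test system: U2OS cells expressing flag-PGC1a plus GCN5; Amount: 7000 U2OS cells per well; Compound: single test concentration per compound; Incubation: compound overnight at 37 °C, each detection step 1 h RT; Signal: AlphaScreen lysate read.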
Hep G6PC suppr: suppressors of forskolin-stimulated G6PC mRNA, dose response, PGC-1a acetylation activator project, cell-based, hepatocytes, RT-qPCR, cherry-picked samples. shares compounds with PGC1a Ac signal. primary mouse hepatocytes. G6PC suppression (normalized activity, % of positive control; higher = more suppression), % at 26 µM. 240 tested, under 10 active. AID 743463, 2014;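 active means dose curves showing G6PC suppression whose half-maximal dose is at most twice the top valid dose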;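 further: G6PC expression relative to GAPDH housekeeping gene as delta delta Ct; 0% = median of neutral control wells and 100% = median of positive control wells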
Hep PCK1 suppr: suppression of PCK1 mRNA in primary hepatocytes, dose response, PGC-1a acetylation activator project, cell-based, primary mouse hepatocytes, RT-qPCR, cherry-pick | shares compounds with PGC1a Ac signal | forskolin-stimulated | PCK1 expression decrease, unspecified at 26 µM | 230 tested, under 10 active | AID 743465, 2014;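 active means compounds lowering PCK1 expression whose fitted half-maximal concentration is at most twice the top tested dose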;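 further: values are delta delta Ct of PCK1 relative to GAPDH; higher delta delta Ct means lower PCK1 expression so positive values indicate hits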
Hep PGC-1a down: suppression of PGC-1a mRNA in primary hepatocytes, dose response, PGC-1a acetylation activator project, cell-based, primary mouse hepatocytes, RT-qPCR, cherry-pick; shares compounds with PGC1a Ac signal; PGC-1a mRNA qPCR, forskolin; top dose 26 µM; max activity (PGC-1a expression decrease), %; 240 tested, under 10 active; AID 743467, 2014;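 active means compound lowering PGC-1a expression with fitted half-maximal concentration at most twice its top tested dose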;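 further: 0% = neutral control wells median and 100% = positive control wells median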
An asterisk follows results filed as active; i = inactive; ? = inconclusive.

SMILES	PGC1a Ac signal	others
O=c1c2ccccc2nc(/C=C/c2ccc([N+](=O)[O-])o2)n1-c1ccc(O)cc1	143.6*
C[C@@H]1O[C@@H](O[C@@H]2C=C3CC[C@@H]4C(CC[C@]5(C)[C@@H](c6ccc(=O)oc6)CC[C@]45O)[C@@]3(C)CC2)[C@H](O)[C@H](O)[C@H]1O (stereo partly drawn)	-67.0
C[C@@H]1CN([C@H](C)CO)C(=O)c2c(c3ccccc3n2C)-c2ccccc2CO[C@@H]1CN(C)C(=O)Oc1ccccc1	264.7*
O=C1CSC2N1CCNC21CCCCC1 (stereo not drawn)	-41.7
Cc1cccc(C)c1-n1nnnc1C(c1ccccc1OC(F)(F)F)N1CCC(n2c(=O)[nH]c3ccccc32)CC1 (stereo not drawn)	61.4*	Hep G6PC suppr=i;Hep PCK1 suppr=1187;Hep PGC-1a down=135.6
CC(=O)OC1CC(OC2C(O)CC(OC3C(O)CC(OC4CCC5(C)C(CCC6C5CCC5(C)C(C7=CC(=O)OC7)CCC65O)C4)OC3C)OC2C)OC(C)C1OC1OC(CO)C(O)C(O)C1O (stereo not drawn)	-55.7
COc1ccc(C(c2nnnn2C2CCCCC2)N2CCC3(CC2)C(=O)NCN3c2ccccc2)cc1 (stereo not drawn)	120.3*
COc1ccc(OC(=O)N(C)C[C@H]2OCc3ccccc3-c3c(n(C)c4ccccc34)C(=O)N([C@H](C)CO)C[C@H]2C)cc1	172.5*	Hep G6PC suppr=1.0;Hep PCK1 suppr=9.67;Hep PGC-1a down=49.0
CC(=O)OC1CC(OC2C(O)CC(OC3C(O)CC(OC4CCC5(C)C(CCC6C5CCC5(C)C(C7=CC(=O)OC7)C(O)CC65O)C4)OC3C)OC2C)OC(C)C1OC1OC(CO)C(O)C(O)C1O (stereo not drawn)	-42.4
CCOCCN1CCC(OC(C)=O)C(C)C1 (stereo not drawn)	-41.8
CC1=CC(=O)C2=C(C)C[C@H](O)[C@@H]3[C@H](OC(=O)[C@H]3C)[C@@H]12	-52.6
CCCN(CCC)[C@@H]1CCc2cccc(O)c2C1	-42.3
O=C1/C(=C/c2ccccc2)C[C@@]2(O)[C@H]3Cc4ccc(O)c5c4[C@@]2(CCN3CC2CC2)C1O5 (stereo partly drawn)	-45.1
CCOc1ccccc1N=C1SCCCN1C	-96.6
O=C1NC2C(=CC(O)C(O)C2O)c2cc3c(cc21)OCO3 (stereo not drawn)	-85.4
O=C1CN=C(c2ccc[nH]2)c2cc(Cl)ccc2N1	-41.3
O=[N+]([O-])c1ccc(N2CCOCC2)c2c1no[n+]2[O-]	-83.9
N#Cc1ccccc1NC(=O)CN1CC=C(c2ccccc2)CC1	-46.5
C[C@@H]1CN([C@@H](C)CO)C(=O)c2c(c3ccccc3n2C)-c2ccccc2CO[C@@H]1CN(C)C(=O)Oc1ccccc1	?	Hep G6PC suppr=488.2;Hep PCK1 suppr=?;Hep PGC-1a down=276.2
c1cc(CNCCc2ccc3c(c2)OCO3)ccn1	-45.7
CCOC(=O)CNC(=O)N1Cc2ccc(Br)cc2-n2nncc2C1	-40.9
CC(C)(O)/C=C/C(=O)[C@](C)(O)C1[C@H](O)C[C@@]2(C)C3CC=C4C(C[C@H](O)[C@@H](O)C4(C)C)[C@]3(C)C(=O)C[C@]12C (stereo partly drawn)	-64.5
CC(=O)OC1CC2(O)C3CCC4CC(O)CCC4(C)C3CCC2(C)C1C1=CC(=O)OC1 (stereo not drawn)	-65.3
CC(=O)OC1C(O)C(C)OC(OC2C(OC(=O)C3CCC4C(C3)OC3(CC(OC(=O)/C=C/c5ccccc5)C(C)CO3)C43CO3)OC(C)C(O)C2OC(C)=O)C1O (stereo not drawn)	-77.7
O=C1NC2C(=CC(O)C(O)C2O)c2cc3c(c(O)c21)OCO3 (stereo not drawn)	-62.7
O=c1[nH]c2ccccc2n1C1CCN(C(c2cc3ccccc3o2)c2nnnn2Cc2ccccc2)CC1 (stereo not drawn)	-48.8
C=C1C(=O)OC2CC3(C)OC3C3OC3C3=CC(OC3=O)C12 (stereo not drawn)	85.2*
C[C@@H]1O[C@@H](O[C@H]2C[C@@H](O)[C@]3(CO)[C@H]4[C@H](O)C[C@]5(C)[C@@H](C6=CC(=O)OC6)CC[C@]5(O)[C@@H]4CC[C@]3(O)C2)[C@H](O)[C@H](O)[C@H]1O	-82.8
COc1ccc(CCNC2(C#N)CCCCC2)cc1OC	-83.6
CC(=O)OCC12CC(OC(=O)CC(C)C)C(C)=CC1OC1C(O)C(OC(C)=O)C2(C)C12CO2 (stereo not drawn)	-73.6
